Laboratory results taken from ChEMBL document CHEMBL3853321, “Optimization of Platelet-Derived Growth Factor Receptor (PDGFR) Inhibitors for Duration of Action, as an Inhaled Therapy for Lung Remodeling in Pulmonary Arterial Hypertension” (J Med Chem, 2016).
Converted amounts (≈) assume the structure as drawn. One block for each compound: values may come before it. The source made the active and inactive calls. The calls are words filed in the database; no cut-off is given here.

Assays:
[1] = Drug uptake in rat lung at 0.4 mg/kg, it at 24 hrs; type: ADME, organism-based; conditions: inhaled or intranasal, read-out: Drug uptake
Method in brief: (§1)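 Single intratracheal dose as a solution in 10% PEG200/[…] D5W vehicle; compound concentration measured in lung tissue at 7 h or 24 h after dosing.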

[2] = Drug uptake in rat lung at 0.1 mg/kg, it at 7 hrs; type: ADME, organism-based; conditions: inhaled or intranasal, read-out: Drug uptake; method in brief: as §1
[3] = Drug uptake in rat lung at 0.4 mg/kg, it at 7 hrs; type: ADME, organism-based; conditions: inhaled or intranasal, read-out: Drug uptake; method in brief: as §1
Rattus norvegicus [4] = assay: In vivo receptor occupancy at PDGFR-beta kinase domain in rat lung at 0.4 mg/kg, it measured after 24 hrs by immunoprecipitation assay; type: functional
Rattus norvegicus [5] = assay: In vivo receptor occupancy at PDGFR-beta kinase domain in rat lung at 0.1 mg/kg, it measured after 7 hrs by immunoprecipitation assay; type: functional
[6] = Transcellular permeability of the compound by PAMPA; type: ADME
[7] = Solubility of the compound using 10%PEG200/[…]D5W by high-throughput assay; type: physicochemical
Method in brief: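 Solubility determined in the intratracheal dosing vehicle, 10% PEG200/[…] D5W.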

Rattus norvegicus [8] = assay: In vivo receptor occupancy at PDGFR-beta kinase domain in rat lung at 0.4 mg/kg, it measured after 7 hrs by immunoprecipitation assay; type: functional
[9] = molecular target: Platelet-derived growth factor receptor alpha (Homo sapiens, UniProt P16234); assay: Inhibition of PDGFRalpha kinase domain (unknown origin) assessed as reduction in probe peptide substrate phosphorylation by capillary electrophoresis
Chain of Platelet-derived growth factor receptor alpha (P16234 whole entry, the tested form may be a part): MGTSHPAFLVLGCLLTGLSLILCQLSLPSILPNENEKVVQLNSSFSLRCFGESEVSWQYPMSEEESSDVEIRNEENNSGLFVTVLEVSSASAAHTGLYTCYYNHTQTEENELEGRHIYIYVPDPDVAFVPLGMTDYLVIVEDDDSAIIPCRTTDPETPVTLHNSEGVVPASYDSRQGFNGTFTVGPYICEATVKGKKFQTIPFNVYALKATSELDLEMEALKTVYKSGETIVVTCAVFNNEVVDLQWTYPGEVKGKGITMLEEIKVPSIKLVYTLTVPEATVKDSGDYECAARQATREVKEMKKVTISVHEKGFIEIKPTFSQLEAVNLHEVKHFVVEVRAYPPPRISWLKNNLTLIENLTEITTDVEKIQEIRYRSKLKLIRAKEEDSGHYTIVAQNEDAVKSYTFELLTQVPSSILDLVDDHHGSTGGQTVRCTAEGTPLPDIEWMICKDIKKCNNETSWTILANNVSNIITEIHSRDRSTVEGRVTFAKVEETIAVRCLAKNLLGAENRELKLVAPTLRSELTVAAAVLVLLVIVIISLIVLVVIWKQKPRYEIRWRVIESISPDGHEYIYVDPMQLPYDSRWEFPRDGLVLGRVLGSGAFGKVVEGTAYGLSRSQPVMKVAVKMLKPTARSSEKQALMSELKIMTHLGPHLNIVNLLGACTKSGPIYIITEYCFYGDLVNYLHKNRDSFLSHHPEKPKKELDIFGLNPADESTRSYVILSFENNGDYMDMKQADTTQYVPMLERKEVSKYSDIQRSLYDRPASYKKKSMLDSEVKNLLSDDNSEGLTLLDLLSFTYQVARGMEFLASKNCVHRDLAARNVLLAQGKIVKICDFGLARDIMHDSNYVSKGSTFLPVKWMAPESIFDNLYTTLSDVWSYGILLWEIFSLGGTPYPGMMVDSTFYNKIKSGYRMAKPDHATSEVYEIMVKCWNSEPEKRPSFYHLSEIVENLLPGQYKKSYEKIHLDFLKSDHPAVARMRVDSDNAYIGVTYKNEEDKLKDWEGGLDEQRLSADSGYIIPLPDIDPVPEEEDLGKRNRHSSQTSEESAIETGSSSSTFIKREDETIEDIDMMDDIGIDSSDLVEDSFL

[10] = Drug uptake in rat lung at 0.1 mg/kg, it at 24 hrs; type: ADME, organism-based; conditions: inhaled or intranasal, read-out: Drug uptake; method in brief: as §1
Rattus norvegicus [11] = assay: In vivo receptor occupancy at PDGFR-beta kinase domain in rat lung at 0.1 mg/kg, it measured after 24 hrs by immunoprecipitation assay; type: functional
Rattus norvegicus [12] = assay: In vivo receptor occupancy at PDGFR-beta kinase domain in rat lung at 1 mg/kg, it measured after 7 hrs by immunoprecipitation assay; type: functional
[13] = Drug uptake in rat lung at 1 mg/kg, it at 7 hrs; type: ADME, organism-based; conditions: inhaled or intranasal, read-out: Drug uptake; method in brief: as §1
[14] = molecular target: T1, Muscarinic acetylcholine receptor M1 (Homo sapiens, UniProt P11229); assay: Inhibition of M1 receptor (unknown origin)
T1 sequence (P11229 whole entry): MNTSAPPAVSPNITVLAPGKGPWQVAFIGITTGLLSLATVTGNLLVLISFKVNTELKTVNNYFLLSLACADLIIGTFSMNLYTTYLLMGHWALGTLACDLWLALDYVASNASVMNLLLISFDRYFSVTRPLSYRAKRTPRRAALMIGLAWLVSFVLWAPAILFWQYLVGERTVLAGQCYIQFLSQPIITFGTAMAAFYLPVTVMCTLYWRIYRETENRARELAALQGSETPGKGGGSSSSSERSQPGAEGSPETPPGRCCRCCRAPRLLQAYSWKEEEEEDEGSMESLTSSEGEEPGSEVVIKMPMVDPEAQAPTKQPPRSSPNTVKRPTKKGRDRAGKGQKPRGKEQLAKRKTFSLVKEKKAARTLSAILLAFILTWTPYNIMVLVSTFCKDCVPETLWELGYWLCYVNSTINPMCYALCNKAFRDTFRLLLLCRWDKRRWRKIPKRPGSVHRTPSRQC

[15] = molecular target: Voltage-gated inwardly rectifying potassium channel KCNH2 (Homo sapiens, UniProt Q12809); assay: Inhibition of human ERG
Chain of Voltage-gated inwardly rectifying potassium channel KCNH2 (Q12809 whole entry): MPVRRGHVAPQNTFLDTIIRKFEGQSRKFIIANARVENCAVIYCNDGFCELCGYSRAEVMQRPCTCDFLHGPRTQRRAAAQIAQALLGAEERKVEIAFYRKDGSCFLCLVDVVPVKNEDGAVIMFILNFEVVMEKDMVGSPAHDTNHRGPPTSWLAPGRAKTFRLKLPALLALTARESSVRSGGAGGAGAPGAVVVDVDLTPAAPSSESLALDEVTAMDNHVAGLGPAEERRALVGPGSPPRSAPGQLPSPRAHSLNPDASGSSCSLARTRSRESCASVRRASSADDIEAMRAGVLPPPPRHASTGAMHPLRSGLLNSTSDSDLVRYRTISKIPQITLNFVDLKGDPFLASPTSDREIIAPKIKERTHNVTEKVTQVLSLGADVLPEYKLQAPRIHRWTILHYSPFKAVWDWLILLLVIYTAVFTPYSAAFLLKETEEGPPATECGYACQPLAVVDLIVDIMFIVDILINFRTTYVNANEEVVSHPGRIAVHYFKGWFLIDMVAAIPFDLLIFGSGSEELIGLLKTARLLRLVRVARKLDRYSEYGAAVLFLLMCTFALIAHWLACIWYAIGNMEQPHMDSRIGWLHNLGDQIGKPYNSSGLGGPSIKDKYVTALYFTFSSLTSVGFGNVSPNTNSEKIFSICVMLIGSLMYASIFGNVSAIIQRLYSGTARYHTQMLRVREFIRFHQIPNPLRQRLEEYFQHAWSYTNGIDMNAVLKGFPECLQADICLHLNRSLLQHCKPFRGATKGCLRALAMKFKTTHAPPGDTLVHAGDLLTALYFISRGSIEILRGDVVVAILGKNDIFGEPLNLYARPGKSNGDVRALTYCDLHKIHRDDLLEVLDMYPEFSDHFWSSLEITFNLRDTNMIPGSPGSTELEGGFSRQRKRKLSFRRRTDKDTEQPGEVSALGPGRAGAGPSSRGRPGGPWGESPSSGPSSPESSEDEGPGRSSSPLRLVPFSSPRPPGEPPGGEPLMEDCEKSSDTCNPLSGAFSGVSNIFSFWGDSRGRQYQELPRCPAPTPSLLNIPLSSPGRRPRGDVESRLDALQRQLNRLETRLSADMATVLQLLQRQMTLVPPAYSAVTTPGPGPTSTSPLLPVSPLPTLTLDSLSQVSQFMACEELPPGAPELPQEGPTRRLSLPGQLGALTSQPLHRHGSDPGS

Rattus norvegicus [16] = assay: Anti-remodeling activity in it dosed rat monocrotaline model of pulmonary arterial hypertension assessed as reduction in MCT-induced muscularization of small blood vessels in lung administered twice daily for 7 days by histological analysis; type: functional; conditions: 168 h, read-out: MED
Method in brief: (§2)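 Rats given monocrotaline two weeks beforehand so pathology develops; compound then given intratracheally twice daily for seven days (therapeutic mode). Read-out: percentage of fully muscularized small pulmonary vessels; group values given as mean with SEM.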

[17] = Drug uptake in blood of rat monocrotaline model of pulmonary arterial hypertension at 0.03 mg/kg, it; type: ADME, organism-based; conditions: in vivo, inhaled_or_intranasal, read-out: Drug uptake
[18] = Oral bioavailability in it dosed rat; type: ADME, organism-based; conditions: in vivo
Rattus norvegicus [19] = assay: Anti-remodeling activity in rat monocrotaline model of pulmonary arterial hypertension assessed as reduction in MCT-induced muscularization of small blood vessels in lung at 0.03 mg/kg, it administered twice daily for 7 days by histological analysis relative to control; type: functional; design: scale not given: the % may be the effect or the level left; method in brief: as §2
[20] = Half life in rat; type: ADME; conditions: in vivo
[21] = Drug uptake in blood of rat monocrotaline model of pulmonary arterial hypertension at 0.01 mg/kg, it; type: ADME, organism-based; conditions: in vivo, inhaled_or_intranasal, read-out: Drug uptake
[22] = Drug uptake in blood of rat monocrotaline model of pulmonary arterial hypertension at 0.1 mg/kg, it; type: ADME, organism-based; conditions: in vivo, inhaled_or_intranasal, read-out: Drug uptake
Histamine H3 receptor = Histamine H3 receptor (Homo sapiens, UniProt Q9Y5N1); assay: Inhibition of H3 receptor (unknown origin)
Chain of Histamine H3 receptor (Q9Y5N1 whole entry): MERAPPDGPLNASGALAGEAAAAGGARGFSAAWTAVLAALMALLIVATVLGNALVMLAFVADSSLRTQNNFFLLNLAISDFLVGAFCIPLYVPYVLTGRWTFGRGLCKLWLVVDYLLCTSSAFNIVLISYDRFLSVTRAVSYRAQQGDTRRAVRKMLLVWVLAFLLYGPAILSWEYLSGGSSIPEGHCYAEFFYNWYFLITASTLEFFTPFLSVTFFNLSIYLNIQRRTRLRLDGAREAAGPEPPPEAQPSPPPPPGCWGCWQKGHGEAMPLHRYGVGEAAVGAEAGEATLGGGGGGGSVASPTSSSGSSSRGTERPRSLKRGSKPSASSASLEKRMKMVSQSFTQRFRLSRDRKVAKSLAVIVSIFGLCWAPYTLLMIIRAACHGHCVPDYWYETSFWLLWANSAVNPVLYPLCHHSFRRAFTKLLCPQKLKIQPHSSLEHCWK

[23] = Drug uptake in blood of rat monocrotaline model of pulmonary arterial hypertension at 100 mg/kg, po; type: ADME, organism-based; conditions: in vivo, read-out: Drug uptake
Rattus norvegicus [24] = assay: Anti-remodeling activity in rat monocrotaline model of pulmonary arterial hypertension assessed as reduction in MCT-induced muscularization of small blood vessels in lung at 100 mg/kg, po administered once daily for 7 days by histological analysis

Compound: CN1CCN(c2ccccc2CNC(=O)c2ccc(F)c(NC(=O)c3cnc4cc(-c5cc[nH]n5)ccn34)c2)CC1
- IC50 [9]: < 0.0001 µM
- permeability [6]: 0%

Compound: C[C@@H]1CCC[C@H](C)N1CCNC(=O)c1ccc(F)c(NC(=O)c2cnc3cc(-c4ccnn4C)ccn23)c1
- concentration at 7 h [2]: 302 nM
- Occ (Rattus norvegicus [5]): 75%
- permeability [6]: 5.4%
- concentration at 24 h [10]: 44 nM
- Occ (Rattus norvegicus [11]): 0%
- solubility [7]: 590 µg/mL (≈ 1140 µM)

Compound: CCN(CCNC(=O)c1ccc(F)c(NC(=O)c2cnc3cc(-c4ccnn4C)ccn23)c1)C(C)(C)C
- permeability [6]: 23%

Compound: Cn1nccc1-c1ccn2c(C(=O)Nc3cc(C(=O)NCc4ccc(F)c(F)c4)ccc3F)cnc2c1
- Occ (Rattus norvegicus [12]): 27%
- concentration at 7 h [13]: 276000 nM
- permeability [6]: 11%
- solubility [7]: < 10 µg/mL

Compound: Cn1cc(-c2ccn3c(C(=O)Nc4cc(C(=O)NCCN5CCCC5(C)C)ccc4F)cnc3c2)cn1
- concentration at 7 h [2]: 1030 nM
- Occ (Rattus norvegicus [5]): 82%
- permeability [6]: 0.7%
- concentration at 24 h [10]: 420 nM
- Occ (Rattus norvegicus [11]): 51%
- solubility [7]: > 1000 µg/mL

Compound: Cc1ncc(C(=O)NCCN2CCCC2(C)C)cc1NC(=O)c1cnn2cc(-c3cnn(C)c3)ccc12
- IC50 [14]: 5 µM
- IC50 [15]: > 30 µM
- minimal effective dose (Rattus norvegicus [16]): 0.03 mg/kg
- concentration at 7 h [2]: 1300 nM
- concentration [17]: 750 nM
- bioavailability [18]: 90%
- Activity (Rattus norvegicus [19]): 14.3%
- Occ (Rattus norvegicus [5]): 88%
- half-life [20]: 14 h
- concentration [21]: 210 nM
- concentration [22]: 1900 nM
- IC50 (Histamine H3 receptor): 5 µM
- permeability [6]: 4.7%
- concentration at 24 h [10]: 680 nM
- Occ (Rattus norvegicus [11]): 81%
- solubility [7]: > 1000 µg/mL

Compound: Cn1nccc1-c1ccn2c(C(=O)Nc3cc(C(=O)NCCN4CCCC4(C)C)ccc3F)cnc2c1
- permeability [6]: 0.6%

Compound: Cc1ccc(NC(=O)c2ccc(CN3CCN(C)CC3)cc2)cc1Nc1nccc(-c2cccnc2)n1 [IMATINIB]
- concentration [23]: 306000 nM
- Activity (Rattus norvegicus [24]): Active

Compound: CN(CCNC(=O)c1ccc(F)c(NC(=O)c2cnc3cc(-c4ccnn4C)ccn23)c1)C(C)(C)C
- permeability [6]: 0%

Compound: Cn1nccc1-c1ccn2c(C(=O)Nc3cc(C(=O)NCC4CCC(C)(C)O4)ccc3F)cnc2c1 (centres undefined)
- permeability [6]: 81%

Second part, led by results:

- concentration at 24 h [1]: 60 nM
- concentration at 7 h [2]: 687 nM
- concentration at 7 h [3]: 687 nM
- permeability [6]: 4.8%
- solubility [7]: 770 µg/mL (≈ 1360 µM)
Compound: CN1CCN(c2ccccc2CNC(=O)c2ccc(F)c(NC(=O)c3cnc4cc(-c5ccnn5C)ccn34)c2)CC1
- Occ (Rattus norvegicus [4]): 9%
- Occ (Rattus norvegicus [5]): 54%
- Occ (Rattus norvegicus [8]): 70%

- permeability [6]: 26.3%
Compound: CN1CCN(c2ccccc2CNC(=O)c2ccc(F)c(NC(=O)c3cnc4cc(-c5cnn(C)c5)ccn34)c2)CC1

- permeability [6]: 23%
Compound: CN1CCN(c2ccccc2CNC(=O)c2ccc(F)c(NC(=O)c3cnc4cc(-c5cccnc5)ccn34)c2)CC1

- concentration at 7 h [3]: 221 nM
- permeability [6]: 70%
- solubility [7]: > 1000 µg/mL
Compound: CN1CCN(c2ccccc2CNC(=O)c2ccc(F)c(NC(=O)c3cnn4cc(-c5ccnn5C)ccc34)c2)CC1
- Occ (Rattus norvegicus [8]): 29%

- concentration at 7 h [3]: 3950 nM
- permeability [6]: 17%
- solubility [7]: > 1000 µg/mL
Compound: Cc1ncc(C(=O)NCc2ccccc2N2CCN(C)CC2)cc1NC(=O)c1cnn2cc(-c3ccnn3C)ccc12
- Occ (Rattus norvegicus [8]): 83%

- permeability [6]: 83.1%
Compound: CN1CCN(c2ccccc2CNC(=O)c2ccc(F)c(NC(=O)c3cnc4ccccn34)c2)CC1
